Reference: ChEMBL document CHEMBL1129356, “Novel 3,7-diheterabicyclo[3.3.1]nonanes that possess predominant class III antiarrhythmic activity in 1-4 day post infarction dog models: X-ray diffraction analysis of 3-[4-(1H-imidazol-1-yl)benzoyl]-7-isopropyl-3,7-diazabicyclo[3.3.1]nona ne dihydroperchlorate” (1996)
Active and inactive are the calls of the source.

Key:
Canis familiaris [1] = test: Antiarrhythmic property is compared to lidocaine(2) using doses(3 and 6 mg/kg). Time required for the ventricular myocardium to undergo depolarization and repolarization (drug free); format: functional, Canis lupus familiaris
Summary of the method: (§1)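 Mongrel dogs (about 12–25 kg), 1–4 days after coronary occlusion infarction, under sodium pentobarbital (~30 mg/kg) with 12-lead ECG monitoring. Agents and lidocaine were given iv at 3 and 6 mg/kg. Programmed ventricular stimulation was applied at baseline, about 2–5 min after each dose, and at 30 min. SVT was defined as ≥250 beats/min lasting ≥30 s. Pre means drug-free; post means after dosing.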

Canis familiaris [2] = test: Antiarrhythmic property A-V nodal conduction time(post drug) is compared to lidocaine(2) using doses(3 and 6 mg/kg); format: functional, Canis lupus familiaris, Heart; summary of the method: as §1
Canis familiaris [3] = test: (§2) Antiarrhythmic property His-Purkinje conduction time(post drug) is compared to lidocaine(2) using doses(3 and 6 mg/kg); format: functional, Canis lupus familiaris, His-Purkinje system; summary of the method: as §1
Canis familiaris [4] = test: Tested for antiarrhythmic property by measuring ability to decrease heart rate(post drug) is compared to Lidocaine using doses(3 and 6 mg/kg).; format: functional, Canis lupus familiaris; summary of the method: as §1
Canis familiaris [5] = test: Tested for antiarrhythmic property by measuring ability to decrease Mean blood pressure(post drug) is compared to Lidocaine using doses(3 and 6 mg/kg); format: functional, Canis lupus familiaris; summary of the method: as §1
Canis familiaris [6] = test: (§3) Antiarrhythmic property ventricular effective refractory period(drug free) is compared to lidocaine(2) using doses(3 and 6 mg/kg); format: functional, Canis lupus familiaris, Heart; summary of the method: as §1
Canis familiaris [7] = test: Tested for antiarrhythmic property by measuring ability to decrease Mean blood pressure (drug free) is compared to Lidocaine using doses(3 and 6 mg/kg).; format: functional, Canis lupus familiaris; summary of the method: as §1
Canis familiaris [8] = test: Antiarrhythmic property His-Purkinje conduction time(drug free) is compared to lidocaine(2) using doses(3 and 6 mg/kg); format: functional, Canis lupus familiaris, His-Purkinje system; summary of the method: as §1
Canis familiaris [9] = test: Antiarrhythmic property A-V nodal conduction time(drug free) is compared to lidocaine(2) using doses(3 and 6 mg/kg); format: functional, Canis lupus familiaris, Heart; summary of the method: as §1
Canis familiaris [10] = test: Antiarrhythmic property ventricular effective refractory period(post drug) is compared to lidocaine(2) using doses(3 and 6 mg/kg); format: functional, Canis lupus familiaris, Heart; summary of the method: as §1
Canis familiaris [11] = test: Tested for antiarrhythmic property by measuring ability to decrease heart rate(drug free) is compared to Lidocaine using doses (3 and 6 mg/kg).; format: functional, Canis lupus familiaris; summary of the method: as §1
Canis familiaris [12] = test: Antiarrhythmic property is compared to lidocaine(2) using doses(3 and 6 mg/kg). Time required for the ventricular myocardium to undergo depolarization and repolarization ((post drug); format: functional, Canis lupus familiaris; summary of the method: as §1
Canis familiaris [13] = test: Antiarrhythmic property Heart rate (drug free) is compared to Lidocaine using doses (3 and 6 mg/kg).; format: functional, Canis lupus familiaris
Summary of the method: (§4)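 Mongrel dogs (~12–25 kg), 1–4 days after coronary occlusion leaving a surviving epicardial rim, anesthetized with sodium pentobarbital (~30 mg/kg). 12-lead ECG monitored throughout. Agent given iv at 3 and 6 mg/kg. Parameters recorded before (drug free) and after dosing. Programmed electrical stimulation tested SVT inducibility (≥250 beats/min, ≥30 s) at baseline, ~2–5 min after each dose, and at 30 min.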

Canis familiaris [14] = test: (§5) Antiarrhythmic property Nonsustained ventricular tachycardia is compared to lidocaine(2) using dose of (3 and 6 mg/kg); format: functional, Canis lupus familiaris, Heart; summary of the method: as §4
Canis familiaris [15] = test: Antiarrhythmic property His-Purkinje conduction time(drug free) is compared to lidocaine(2) using doses(3 and 6 mg/kg) measures; format: functional, Canis lupus familiaris, His-Purkinje system; summary of the method: as §4
Canis familiaris [16] = test: Antiarrhythmic property Mean blood pressure (drug free) is compared to Lidocaine using doses(3 and 6 mg/kg).; format: functional, Canis lupus familiaris; summary of the method: as §4
Canis familiaris [17] = test: Antiarrhythmic property Heart rate (post drug) is compared to Lidocaine using doses(3 and 6 mg/kg). system.; format: functional, Canis lupus familiaris; summary of the method: as §4
Canis familiaris [18] = test: Antiarrhythmic property His-Purkinje conduction time(post drug) is compared to lidocaine(2) using doses(3 and 6 mg/kg) measures; format: functional, Canis lupus familiaris, His-Purkinje system; summary of the method: as §4
Canis familiaris [19] = test: Antiarrhythmic property Mean blood pressure(post drug) is compared to Lidocaine using doses(3 and 6 mg/kg); format: functional, Canis lupus familiaris; summary of the method: as §4
Canis familiaris [20] = test: Antiarrhythmic properties are compared to lidocaine(2) using doses(3 and 6 mg/kg) measures His-Purkinje conduction time(drug free); format: functional, Canis lupus familiaris, His-Purkinje system; summary of the method: as §4
Canis familiaris [21] = test: as §3; format: functional, Canis lupus familiaris, Heart; summary of the method: as §4; remark: listed apart in the source
Canis familiaris [22] = test: as §2; format: functional, Canis lupus familiaris, His-Purkinje system; summary of the method: as §1; remark: listed apart in the source
Canis familiaris [23] = test: Antiarrhythmic property Nonsustained ventricular tachycardia is compared to lidocaine(2) using doses(3 and 6 mg/kg); format: functional, Canis lupus familiaris, Heart; summary of the method: as §4
Canis familiaris [24] = test: as §5; format: functional, Canis lupus familiaris, Heart; summary of the method: as §1; remark: listed apart in the source
Canis familiaris [25] = test: Tested for antiarrhythmic property by measuring ability to decrease Mean blood pressure (post drug) is compared to Lidocaine using doses(3 and 6 mg/kg); format: functional, Canis lupus familiaris; summary of the method: as §1
Canis familiaris [26] = test: Antiarrhythmic property His-Purkinje conduction time(post drug) is compared to lidocaine(2) using doses(3 and 6 mg/kg); No effect; format: functional, organism-based; design: dose 6 mg/kg; details: Canis lupus familiaris; His-Purkinje system; summary of the method: as §1
Canis familiaris [27] = test: Antiarrhythmic properties are compared to lidocaine(2) using doses(3 and 6 mg/kg). Time required for the ventricular myocardium to undergo depolarization and repolarization ((post drug); No effect; format: functional, organism-based; design: dose 6 mg/kg; details: Canis lupus familiaris; summary of the method: as §1
Canis familiaris [28] = test: Antiarrhythmic property A-V nodal conduction time(post drug) is compared to lidocaine(2) using dose (3 and 6 mg/kg); format: functional, Canis lupus familiaris, Heart; summary of the method: as §1
Canis familiaris [29] = test: Antiarrhythmic properties are compared to lidocaine(2) using doses(3 and 6 mg/kg). Time required for the ventricular myocardium to undergo depolarization and repolarization (drug free); No effect; format: functional, organism-based; design: dose 6 mg/kg; details: Canis lupus familiaris; summary of the method: as §1
Canis familiaris [30] = test: Tested for antiarrhythmic property by measuring ability to decrease heart rate (drug free) is compared to Lidocaine using doses (3 and 6 mg/kg).; format: functional, Canis lupus familiaris; summary of the method: as §1
Canis familiaris [31] = test: Antiarrhythmic properties are compared to lidocaine(2) using doses(3 and 6 mg/kg) measures His-Purkinje conduction time(drug free); No effect; format: functional, organism-based; design: dose 6 mg/kg; details: Canis lupus familiaris; His-Purkinje system; summary of the method: as §1
Canis familiaris [32] = test: Tested for antiarrhythmic property by measuring ability to decrease heart rate (post drug) is compared to Lidocaine using doses (3 and 6 mg/kg); format: functional, Canis lupus familiaris; summary of the method: as §1

SMILES: CC(C)N1CC2CC(CN(C(=O)c3ccc(-n4ccnc4)cc3)C2)C1
- QT (Canis familiaris [1]): 196 ms
- AH interval (Canis familiaris [2]): 66 ms
- HV interval (Canis familiaris [3]): 37 ms
- HR (Canis familiaris [4]): 110 beats min-1
- MBP (Canis familiaris [5]): 84 mmHg
- VERP (Canis familiaris [6]): 144 ms
- MBP (Canis familiaris [7]): 94 mmHg
- HV interval (Canis familiaris [8]): 32 ms
- AH interval (Canis familiaris [9]): 57 ms
- VERP (Canis familiaris [10]): 187 ms
- HR (Canis familiaris [11]): 148 beats min-1
- QT (Canis familiaris [12]): 288 ms

SMILES: Cl.c1ccc(CN2CC3CSCC(C3)C2)cc1
- HR (Canis familiaris [13]): 162 beats min-1
- NSVT (Canis familiaris [14]): 3 mg/kg
- HV interval (Canis familiaris [15]): 30 ms
- MBP (Canis familiaris [16]): 99 mmHg
- HR (Canis familiaris [17]): 165 beats min-1
- HV interval (Canis familiaris [18]): 35 ms
- MBP (Canis familiaris [19]): 105 mmHg

SMILES: CC(C)N1CC2CC(CN(C(=O)c3ccc(N)cc3)C2)C1.Cl.Cl
- QT (Canis familiaris [1]): 210 ms
- AH interval (Canis familiaris [2]): 65 ms
- HR (Canis familiaris [4]): 115 beats min-1
- MBP (Canis familiaris [5]): 77 mmHg
- NSVT (Canis familiaris [6]): 6 mg/kg
- MBP (Canis familiaris [7]): 100 mmHg
- AH interval (Canis familiaris [9]): 55 ms
- VERP (Canis familiaris [10]): 220 ms
- HR (Canis familiaris [11]): 130 beats min-1
- QT (Canis familiaris [12]): 220 ms

SMILES: c1ccc(CN2CC3CSCC(C3)C2)cc1
- HV interval (Canis familiaris [20]): 30 ms
- HR (Canis familiaris [13]): 162 beats min-1
- VERP (Canis familiaris [21]): 142 ms
- MBP (Canis familiaris [16]): 98 mmHg
- HR (Canis familiaris [17]): 162 beats min-1
- HV interval (Canis familiaris [22]): 40 ms
- NSVT (Canis familiaris [23]): 3 mg/kg
- VERP (Canis familiaris [23]): 163 ms
- MBP (Canis familiaris [19]): 120 mmHg

SMILES: O=C(c1ccccc1)N1CC2CC(CN(CC3CC3)C2)C1
- HR (Canis familiaris [4]): 111 beats min-1
- VERP (Canis familiaris [6]): 170 ms
- VERP (Canis familiaris [24]): 190 ms
- MBP (Canis familiaris [7]): 92 mmHg
- AH interval (Canis familiaris [9]): 65 ms
- MBP (Canis familiaris [25]): 83 mmHg
- HV interval (Canis familiaris [26]): inactive
- QT interval (Canis familiaris [27]): inactive
- AH interval (Canis familiaris [28]): 70 ms
- QT interval (Canis familiaris [29]): inactive
- HR (Canis familiaris [30]): 120 beats min-1
- HV interval (Canis familiaris [31]): inactive

SMILES: CC(C)N1CC2CC(CN(C(=O)c3ccc(NS(C)(=O)=O)cc3)C2)C1.Cl
- HR (Canis familiaris [4]): 150 beats min-1
- NSVT (Canis familiaris [24]): 6 mg/kg
- MBP (Canis familiaris [7]): 95 mmHg
- MBP (Canis familiaris [25]): 95 mmHg
- HR (Canis familiaris [11]): 150 beats min-1

SMILES: CC(C)N1CC2CC(CN(C(=O)c3ccc(NS(C)(=O)=O)cc3)C2)C1
- MBP (Canis familiaris [5]): 50 mmHg
- NSVT (Canis familiaris [24]): 6 mg/kg
- MBP (Canis familiaris [7]): 70 mmHg
- HR (Canis familiaris [32]): 150 beats min-1
- HR (Canis familiaris [30]): 150 beats min-1
